Source: ChEMBL document CHEMBL4665734, “Optimization of globomycin analogs as novel gram-negative antibiotics” (Bioorg Med Chem Lett, 2020)
≈ marks a conversion by molar mass, not a printed value. Starred links: 1 amine or outer side, 2 acyl side, 3 side chain; linkers in the order of their positions; H or OH if unused. Non-standard residues stand in square brackets, D forms with d. Residues, ends and D or L forms follow the SMILES beside them. *: point of attachment. X6 = C[C@H](CO[C@H](CC1C[C@H]2CC[C@@H](C1)C2)[C@@H](C)C(=O)[*:2])N[*:1]; dAlaψ(CH2NBu)Nle = CCCC[C@@H](C(=O)[*:2])N(CCCC)C[C@@H](C)N[*:1]; X3 = C[C@H](CO[C@H](CC1CC2(CCC2)C1)[C@@H](C)C(=O)[*:2])N[*:1]; X10 = CCCCCC[C@@H](OC[C@@H](CC)N[*:1])[C@@H](C)C(=O)[*:2]; X8 = CCCCCC[C@@H](O[C@@H](C)CN[*:1])[C@@H](C)C(=O)[*:2]; X7 = CCCCCC[C@@H](O[C@H](C)CN[*:1])[C@@H](C)C(=O)[*:2]; Cyclobutyl(trans-3-NH2) = N[C@H]1C[C@H](*)C1; X4 = CCCCCCN(CCN[*:1])[C@@H](C)C(=O)[*:2]; Gly(cHept) = N[C@H](C(=O)O)C1CCCCCC1; aThr = C[C@H](O)[C@H](N)C(=O)O; NMeL = CN[C@@H](CC(C)C)C(=O)O; Chg = N[C@H](C(=O)O)C1CCCCC1; NMeNva = CCC[C@H](NC)C(=O)O; Dap = NC[C@H](N)C(=O)O; X5 = NCCCNCCC*

Legend:
[1] = Stability of the compound in mouse plasma assessed as parent compound remaining after 24 hrs; assay type: ADME, cell-free; settings: read-out: Stabilty
Procedure, shortened: (§1)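 Test compound incubated for 24 hour in human, rat or mouse plasma. Stability is reported as the percentage of parent compound remaining.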

[2] = Stability of the compound in human plasma assessed as parent compound remaining after 24 hrs; assay type: ADME, cell-free; settings: read-out: Stabilty; procedure, shortened: as §1
Escherichia coli = test: Inhibition of LspA in Escherichia coli CFT073imp4213 harboring outer membrane-permeable mutant assessed as inhibition of bacterial growth
Procedure, shortened: (§2)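 Read-out is the minimum inhibitory concentration, reported in µM.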

Escherichia coli CFT073 = test: Inhibition of LspA in wild type Escherichia coli CFT073 assessed as inhibition of bacterial growth; procedure, shortened: as §2
[3] = Growth inhibition of Staphylococcus aureus USA300
Klebsiella pneumoniae = test: Inhibition of LspA in Klebsiella pneumoniae assessed as inhibition of bacterial growth
[4] = Lipophilicity, logD of the compound at pH 7.4; settings: buffer, pH 7.4, logD
Pseudomonas aeruginosa = test: Inhibition of LspA in Pseudomonas aeruginosa assessed as inhibition of bacterial growth
Acinetobacter baumannii = test: Inhibition of LspA in Acinetobacter baumannii assessed as inhibition of bacterial growth
[5] = Protein binding in rat plasma; assay type: ADME, cell-free; settings: read-out: PPB (converted)
[6] = Stability of the compound in rat plasma assessed as parent compound remaining after 24 hrs; assay type: ADME, cell-free; settings: read-out: Stabilty; procedure, shortened: as §1
Jurkat = test: Cytotoxicity against human Jurkat cells; assay type: cell-based
Procedure, shortened: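 Jurkat cell growth assay. Result reported as antiproliferative EC50.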

[7] = Half life in iv dosed rat; assay type: ADME, organism-based; settings: in vivo
[8] = Clearance in iv dosed rat; assay type: ADME, organism-based; settings: in vivo
[9] = Clearance in rat liver microsomes; assay type: ADME, Microsome
Procedure, shortened: (§3)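 Intrinsic clearance in rat or mouse liver microsomes, expressed in mL/min/kg.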

[10] = Protein binding in mouse plasma; assay type: ADME, cell-free; settings: read-out: PPB (converted)
[11] = Clearance in mouse liver microsomes; assay type: ADME, Microsome; procedure, shortened: as §3
[12] = Clearance in iv dosed mouse; assay type: ADME, organism-based; settings: in vivo
[13] = Half life in iv dosed mouse; assay type: ADME, organism-based; settings: in vivo
Enterobacter cloacae = test: Inhibition of LspA in Enterobacter cloacae assessed as inhibition of bacterial growth

Row | SMILES | remaining at 24 h [1] [%] | remaining at 24 h [2] [%] | MIC (Escherichia coli) [µM] | MIC (Escherichia coli CFT073) [µM] | MIC [3] [µM] | MIC (Klebsiella pneumoniae) [µM] | logD [4] | MIC (Pseudomonas aeruginosa) [µM] | MIC (Acinetobacter baumannii) [µM] | fraction unbound [5] | remaining at 24 h [6] [%] | EC50 (Jurkat) [µM] | half-life [7] [h] | clearance [8] [mL/min/kg] | CLhep predicted [9] [mL/min/kg] | fraction unbound [10] | CLhep predicted [11] [mL/min/kg] | clearance [12] [mL/min/kg] | half-life [13] [h] | MIC (Enterobacter cloacae) [µM]
1 | CCCCCC[C@H]1C(=O)N(C)[C@@H](CC(C)C)C(=O)N[C@@H](C2CCCCC2)C(=O)N[C@@H](CN)C(=O)N[C@@H]([C@H](C)O)C(=O)NCCN1C | 81 | 92 | 0.39 (≈ 0.254 µg/mL) | 12 (≈ 7.82 µg/mL) | 100 (≈ 65.2 µg/mL) |  |  |  |  |  |  |  |  |  |  |  |  |  |  | 
2 | CCCCCCN1CCCNC(=O)[C@H]([C@H](C)O)NC(=O)[C@H](CN)NC(=O)[C@H]([C@H](C)CC)NC(=O)[C@H](CC(C)C)N(C)C(=O)[C@@H]1C | 100 | 101 | 12.5 (≈ 8 µg/mL) | > 100 | > 100 |  |  |  |  |  |  |  |  |  |  |  |  |  |  | 
3 | CCCCCCN1CCNC(=O)[C@H](CO[C@H]2C[C@H](N)C2)NC(=O)[C@H](CN)NC(=O)[C@H](C2CCCCC2)NC(=O)[C@H](CC(C)C)N(C)C(=O)[C@@H]1C (cyclo([Chg][Dap]S(Cyclobutyl(trans-3-NH2))[X4][NMeL])) | 95 | 110 |  | 6.3 (≈ 4.45 µg/mL) | 100 (≈ 70.7 µg/mL) | 100 (≈ 70.7 µg/mL) | 1 | > 100 | > 100 | 0.043 | 60 | > 100 | 1.6 | 8.7 | 26 | 0.03 | 34 |  |  | 
4 | CCCC[C@H]1C(=O)N(C)[C@@H](CCC)C(=O)N[C@@H](C2CCCCC2)C(=O)N[C@@H](CN)C(=O)N[C@@H](CO[C@H]2C[C@H](N)C2)C(=O)N[C@H](C)CN1CCCC (cyclo([Chg][Dap]S(Cyclobutyl(trans-3-NH2))[dAlaψ(CH2NBu)Nle][NMeNva])) | 55 | 105 |  | 6.3 (≈ 4.54 µg/mL) | 50 (≈ 36.1 µg/mL) | 25 (≈ 18 µg/mL) | 1.5 | 100 (≈ 72.1 µg/mL) | 25 (≈ 18 µg/mL) | 0.047 | 58 |  | 6.8 | 24 | < 6.1 | 0.026 | 32 |  |  | 
5 | CCCCCCN1CCNC(=O)[C@H]([C@H](C)O)NC(=O)[C@H](CN)NC(=O)[C@H](C2CCCCC2)NC(=O)[C@H](CC(C)C)N(C)C(=O)[C@@H]1C (cyclo([Chg][Dap][aThr][X4][NMeL])) | 112 | 95 | 0.5 (≈ 0.326 µg/mL) | 25 (≈ 16.3 µg/mL) | > 100 |  |  |  |  |  |  |  |  |  |  |  |  |  |  | 
6 | CCCCCC[C@H]1O[C@H](C)CNC(=O)[C@H]([C@H](C)O)NC(=O)[C@H](CN)NC(=O)[C@H](C2CCCCC2)NC(=O)[C@H](CC(C)C)N(C)C(=O)[C@@H]1C (cyclo([Chg][Dap][aThr][X7][NMeL])) | 92 | 100 | 0.4 (≈ 0.272 µg/mL) | 35 (≈ 23.8 µg/mL) | 100 (≈ 68.1 µg/mL) |  |  |  |  |  |  |  |  |  |  |  |  |  |  | 
7 | CCCCCC[C@H]1O[C@@H](C)CNC(=O)[C@H]([C@H](C)O)NC(=O)[C@H](CN)NC(=O)[C@H](C2CCCCC2)NC(=O)[C@H](CC(C)C)N(C)C(=O)[C@@H]1C (cyclo([Chg][Dap][aThr][X8][NMeL])) | 101 | 91 | 0.1 (≈ 0.0681 µg/mL) | 12 (≈ 8.17 µg/mL) | 100 (≈ 68.1 µg/mL) |  |  |  |  |  |  |  |  |  |  |  |  |  |  | 
8 | CCCCCC[C@H]1OC[C@@H](CC)NC(=O)[C@H]([C@H](C)O)NC(=O)[C@H](CN)NC(=O)[C@H](C2CCCCC2)NC(=O)[C@H](CC(C)C)N(C)C(=O)[C@@H]1C (cyclo([Chg][Dap][aThr][X10][NMeL])) | 87 | 101 | 0.024 (≈ 0.0167 µg/mL) | 2.2 (≈ 1.53 µg/mL) | 50 (≈ 34.7 µg/mL) |  |  |  |  |  |  |  |  |  |  |  |  |  |  | 
9 | CCCC[C@H]1C(=O)N(C)[C@@H](CC(C)C)C(=O)N[C@@H](C2CCCCC2)C(=O)N[C@@H](CN)C(=O)N[C@@H]([C@H](C)O)C(=O)N[C@H](C)CN1CCCC (cyclo([Chg][Dap][aThr][dAlaψ(CH2NBu)Nle][NMeL])) | 89 | 97 | 0.017 (≈ 0.0116 µg/mL) | 1.6 (≈ 1.09 µg/mL) | 71 (≈ 48.3 µg/mL) |  | 3.4 |  |  | 0.005 | 102 |  | 2.6 | 53 | 27 | 0.004 | 77 |  |  | 
10 | CCC[C@H]1C(=O)N[C@@H](C2CCCCCC2)C(=O)N[C@@H](CN)C(=O)N[C@@H](CO[C@H]2C[C@H](N)C2)C(=O)N[C@H](C)CO[C@H](CC2CC3(CCC3)C2)[C@@H](C)C(=O)N1C (cyclo([Dap]S(Cyclobutyl(trans-3-NH2))[X3][NMeNva][Gly(cHept)])) | 84 | 103 |  | 2.2 (≈ 1.67 µg/mL) | 25 (≈ 19 µg/mL) | 8.8 (≈ 6.69 µg/mL) | 2.2 | 71 (≈ 54 µg/mL) | 18 (≈ 13.7 µg/mL) | 0.022 | 90 |  | 3.2 | 40 | 28 | 0.007 | 48 | 11 | 4 | 6.3 (≈ 4.79 µg/mL)
11 | CCC[C@H]1C(=O)N[C@@H](C2CCCCCC2)C(=O)N[C@@H](CN)C(=O)N[C@@H](CO[C@H]2C[C@H](N)C2)C(=O)N[C@H](C)CO[C@H](CC2C[C@H]3CC[C@@H](C2)C3)[C@@H](C)C(=O)N1C (stereo partly drawn) (cyclo([Dap]S(Cyclobutyl(trans-3-NH2))[X6][NMeNva][Gly(cHept)])) | 95 | 99 |  | 0.78 (≈ 0.604 µg/mL) | 50 (≈ 38.7 µg/mL) | 8.8 (≈ 6.81 µg/mL) | 1.7 | 100 (≈ 77.4 µg/mL) | 25 (≈ 19.4 µg/mL) | 0.026 | 94 | > 100 | 5.8 | 15 | 21 | 0.003 | 41 | 17 | 2.1 | 3.1 (≈ 2.4 µg/mL)
12 | CCC[C@H]1C(=O)N[C@@H](C2CCCCCC2)C(=O)N[C@@H](CN)C(=O)N[C@@H](COCCCNCCCN)C(=O)N[C@H](C)CO[C@H](CC2CC3(CCC3)C2)[C@@H](C)C(=O)N1C (cyclo([Dap]S(X5)[X3][NMeNva][Gly(cHept)])) | 106 | 103 |  | 1.6 (≈ 1.29 µg/mL) | 18 (≈ 14.5 µg/mL) | 3.1 (≈ 2.5 µg/mL) | 0.7 | 50 (≈ 40.3 µg/mL) | 50 (≈ 40.3 µg/mL) | 0.025 | 118 | > 50 |  |  |  | 0.001 | 53 | 12 | 4.6 | 3.1 (≈ 2.5 µg/mL)
13 | CCC[C@H]1C(=O)N[C@@H](C2CCCCCC2)C(=O)N[C@@H](CN)C(=O)N[C@@H](COCCCNCCCN)C(=O)N[C@H](C)CO[C@H](CC2C[C@H]3CC[C@@H](C2)C3)[C@@H](C)C(=O)N1C (some centres undefined) (cyclo([Dap]S(X5)[X6][NMeNva][Gly(cHept)])) |  |  |  | 0.78 (≈ 0.639 µg/mL) | 12 (≈ 9.83 µg/mL) | 1.6 (≈ 1.31 µg/mL) | 0.2 | 12 (≈ 9.83 µg/mL) | 25 (≈ 20.5 µg/mL) | 0.026 |  | > 100 |  |  |  | 0.004 |  | 68 | 2.5 | 1.6 (≈ 1.31 µg/mL)
